Usually IC50 stands for the concentration at which inhibition is half-maximal. High values mean weaker potency in that assay, low ones greater potency in that assay. In general, inhibition refers to the percentage by which the read-out fell short of the control.

Activity calls are given as the source filed them. The calls are words filed in the database; no cut-off is given here. Some results are limits rather than exact numbers.

Assay [1] can be described thus: Inhibition of Saccharomyces cerevisiae alpha-glucosidase using PNPG as substrate preincubated for 10 mins followed by substrate addition measured after 30 mins. Summed up:
(§1)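 Enzyme 0.1 U/mL final in 0.1 M potassium phosphate, pH 6.8, with compound added from DMSO; 10 min at 37 ℃, then PNPG at 1 mmol/L final, another 30 min at 37 ℃. Absorbance read at 405 nm against a no-compound control. Line 1 screened at a single 100 µM; IC50 from the %inhibition–concentration plot. Duplicates, means taken.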

The subject of assay [2] is Saccharomyces cerevisiae. As to the kind of experiment: Inhibition of Saccharomyces cerevisiae alpha-glucosidase at 100 uM using PNPG as substrate preincubated for 10 mins followed by substrate addition measured after 30 mins relative to control. The conditions noted are these: time 40.0 min. Summed up:
as §1

Assay [3] concerns Saccharomyces cerevisiae. As to the kind of experiment: Reversible inhibition of Saccharomyces cerevisiae alpha-glucosidase. Summed up: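 Rate (ΔOD/min) was plotted against α-glucosidase concentration at several fixed inhibitor levels, 0–35 µM. Conditions otherwise as in the PNPG 405 nm assay at pH 6.8 and 37 ℃.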
For assay [4], the system named is Saccharomyces cerevisiae. The experiment in a line: Mixed type inhibition of Saccharomyces cerevisiae alpha-glucosidase assessed as equilibrium constant for free enzyme using varying level of PNPG as substrate by Lineweaver-Burk double reciprocal plot analysis. Put shortly: (§2)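 Run as the PNPG/phosphate pH 6.8, 37 ℃, 405 nm assay, but with compound concentration varied together with either PNPG or enzyme level. Lineweaver-Burk plots were made. KI (free enzyme) and KIS (enzyme–substrate complex) were taken from apparent Km/Vmax and 1/Vmax plotted against inhibitor concentration.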

Assay [5] has as its system Saccharomyces cerevisiae. As to the kind of experiment: Mixed type inhibition of Saccharomyces cerevisiae alpha-glucosidase assessed as equilibrium constant for enzyme substrate complex using varying level of PNPG as substrate by Lineweaver-Burk double reciprocal plot analysis. Put shortly: as §2

Turning to `O=C(/C=C/c1ccc(Br)cc1)Oc1ccc2ccc(=O)oc2c1`, in assay [1], the IC50 is more than 100 µM. The same molecule gave an inhibition in the assay with Saccharomyces cerevisiae [2] of 30.1%.

`O=C(/C=C/c1ccccc1)Oc1ccc2ccc(=O)oc2c1` [7-CINNAMOYLOXYCOUMARIN]: the IC50 in assay [1] was more than 100 µM. The same molecule displayed an inhibition in the assay with Saccharomyces cerevisiae [2] of 45.6%.

For `O=C(/C=C/c1ccccc1)Oc1cc(=O)oc2ccccc12`, in assay [1], the IC50 is 19.6 µM. In addition, in the assay on Saccharomyces cerevisiae [2], the inhibition stood at 83.5%. Further, the inhibition entry with Saccharomyces cerevisiae [3] is “Active”. Moreover, the Ke in the assay with Saccharomyces cerevisiae [4] was determined as 27.4 µM; with Saccharomyces cerevisiae [5], 13 µM.

The molecule `O=C(/C=C/c1ccc(C(F)(F)F)cc1)Oc1cc(=O)oc2ccccc12` returned a half-inhibitory concentration (IC50) in assay [1] of more than 100 µM. Also, the inhibition in the assay with Saccharomyces cerevisiae [2] came out at 41.9%.

`O=C(/C=C/c1ccc(O)cc1)Oc1cc(=O)oc2ccccc12` displayed a half-inhibitory concentration (IC50) in assay [1] of more than 100 µM. The molecule further came in with an inhibition in the assay with Saccharomyces cerevisiae [2] of 33.2%.

Molecule `O=C(O)/C=C/c1ccccc1` [CINNAMIC ACID] showed an IC50 in assay [1] of 15000 µM.

`O=C(/C=C/c1ccc(Cl)cc1)Oc1ccc2ccc(=O)oc2c1`: the IC50 in assay [1] is more than 100 µM. In addition, in the assay with Saccharomyces cerevisiae [2], the inhibition came to 29.9%.

The molecule `O=C(/C=C/c1ccc(F)cc1)Oc1ccc2ccc(=O)oc2c1` yielded an IC50 in assay [1] of more than 100 µM. Further, the inhibition in the assay with Saccharomyces cerevisiae [2] amounted to 26.2%.

With `O=C(/C=C/c1ccc(F)cc1)Oc1cc(=O)oc2ccccc12`, the IC50 in assay [1] was found to be 41.7 µM. The molecule further yielded an inhibition in the assay with Saccharomyces cerevisiae [2] of 68.5%.

`O=c1ccc2ccc(O)cc2o1` [UMBELLIFERONE] yielded a half-inhibitory concentration (IC50) in assay [1] of 9000 µM.

In the case of `COc1ccc(/C=C/C(=O)Oc2ccc3ccc(=O)oc3c2)cc1`, the half-maximal inhibitory concentration (IC50) in assay [1] was more than 100 µM. Besides, the inhibition in the assay on Saccharomyces cerevisiae [2] is 20.2%.

In the case of `C[C@H]1[C@H](C)CC[C@]2(C(=O)O)CC[C@]3(C)C(=CC[C@@H]4[C@@]5(C)CC[C@H](O)C(C)(C)[C@@H]5CC[C@]43C)[C@H]12` [URSOLIC ACID], the midpoint of inhibition in assay [1], the IC50, lay at 11.4 µM.

For the molecule `O=C(/C=C/c1ccc(Cl)cc1)Oc1cc(=O)oc2ccccc12`, the half-maximal inhibitory concentration (IC50) in assay [1] is more than 100 µM. Besides, the inhibition with Saccharomyces cerevisiae [2] was 33.1%.

Molecule `Cc1ccc(/C=C/C(=O)Oc2ccc3ccc(=O)oc3c2)cc1` showed an IC50 in assay [1] of 94.5 µM. For the same molecule, the inhibition in the assay on Saccharomyces cerevisiae [2] was determined as 54.7%.

In assay [1], `COc1cc(/C=C/C(=O)Oc2cc(=O)oc3ccccc23)ccc1O` registered a 50% inhibitory concentration (IC50) of more than 100 µM. Further, the inhibition with Saccharomyces cerevisiae [2] is 19.5%.

With `COc1cc(/C=C/C(=O)Oc2ccc3ccc(=O)oc3c2)ccc1O`, the IC50 in assay [1] is more than 100 µM. Besides, the inhibition in the assay on Saccharomyces cerevisiae [2] worked out at 20.3%.

Consider `Cc1ccc(/C=C/C(=O)Oc2cc(=O)oc3ccccc23)cc1`, for which half-maximal inhibition in assay [1] (IC50) required 13 µM. This molecule gave an inhibition with Saccharomyces cerevisiae [2] of 89.9%. The inhibition result in the assay on Saccharomyces cerevisiae [3] was “Active”. Besides, the Ke in the assay on Saccharomyces cerevisiae [4] is 27 µM; with Saccharomyces cerevisiae [5] it was 13.7 µM.

Molecule `O=C(/C=C/c1ccc(C(F)(F)F)cc1)Oc1ccc2ccc(=O)oc2c1` gave a half-maximal inhibitory concentration (IC50) in assay [1] of more than 100 µM. In the assay on Saccharomyces cerevisiae [2], this molecule yielded an inhibition of 38.2%.

`O=C(/C=C/c1ccc(O)cc1)Oc1ccc2ccc(=O)oc2c1` registered a concentration for half-maximal inhibition (IC50) in assay [1] of more than 100 µM. In the assay on Saccharomyces cerevisiae [2], this molecule had an inhibition of 13.1%.

As for `O=C(/C=C/c1ccc(Br)cc1)Oc1cc(=O)oc2ccccc12`, in assay [1], the IC50 was 69.3 µM. In addition, the inhibition in the assay with Saccharomyces cerevisiae [2] is 61%.

In turn, `COc1ccc(/C=C/C(=O)Oc2cc(=O)oc3ccccc23)cc1` showed an IC50 in assay [1] of 36.9 µM. Further, the inhibition with Saccharomyces cerevisiae [2] stood at 73.2%.

Source of the values: ChEMBL document CHEMBL4680172, “Synthesis and biological evaluation of coumarin derivatives as α-glucosidase inhibitors” (Eur J Med Chem, 2020).
